# HSP90 inh = HSP90 inhibitors, primary screen, cell lysate, luminescence | Heat shock protein HSP 90 (rabbit reticulocyte lysate; luciferase refolding) | Rabbit reticulocyte lysate, luciferase refolding luminescence, 3 h | inhibition, % at 5.6 µM | 290,000 tested, 0.91% active;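 active means inhibition above the screen-wide mean plus 3 SD, computed separately per campaign, cut at about 16% in these data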;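 further: 0% = DMSO wells and 100% = 60 µM geldanamycin wells; inhibitors lower the luminescence because luciferase stays unfolded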
# STAT3 blocker = IL-6 driven STAT3 reporter inhibitors, primary screen, U3A cells, luciferase, luminescence, MLSCN library | inhibition, % at 5.5 µM | 190,000 tested, 0.89% active | AID 862, 2007 | IL-6 STAT3-luciferase reporter; host cell line lacks STAT1;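 active means inhibition above the mean inhibition across all screened compounds plus 3 SD, cut at about 44% in these data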;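 further: 0% = DMSO only wells and 100% = 100 µM nifuroxazide control wells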
# STAT3 act-1 = IL-6 driven STAT3 reporter potentiators, primary screen, U3A cells, luciferase, luminescence, MLSCN library; IL-6 STAT3-luciferase reporter; 100% = signal with IL-6 EC80 alone; activation (% of control), % at 5.6 µM; 190,000 tested, 0.91% active;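 active means activation above the screen-wide mean of compound activation plus 3 SD, cut at about 130% in these data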;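 further: 0% = background luminescence of wells with medium and substrate only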
#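 Detection: reporter luminescence signal / Assay system: STAT1-lacking human U3A cells, STAT3 luciferase reporter / Incubation: compound pre-incubation 1 h before IL-6, then 6 h stimulation at 37 °C / Control set: IL-6-only high control / Read-out: % activation relative to IL-6 control / Probe or stimulus: Interleukin-6, 33 ng/mL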
# STAT1 blocker = STAT1 signaling inhibitors, primary screen, cell-based, HTS, luciferase reporter; 200,000 tested, 0.35% active; NIH 3T3 STAT1-luciferase reporter, IFN-gamma, luminescence; inhibition, % at 5.5 µM; AID 920, 2007;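 active means inhibition above a set limit, the mean inhibition across all tested compounds plus 3 SD, cut at about 34% in these data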;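 further: 0% = IFN-gamma with DMSO and 100% = IFN-gamma with 300 µM nifuroxazide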
# STAT3 act-2 = STAT3 reporter potentiators, retest of hits, confirmation, U3A cells, luciferase, luminescence | 1,200 tested, 64% active | potentiation (% of control), % at 5.7 µM | shares compounds with STAT3 act-1 | IL-6 potentiation; U3A cells lack STAT1; 100 means same as IL-6 alone;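 active means percent activation of the STAT3 luciferase reporter above a set limit taken from the earlier primary screen, cut at about 130% in these data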;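 further: 0% = background signal of medium plus substrate and 100% = median of IL-6 with DMSO wells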
# NFkB act STAT3ct = NF-kB reporter activators in human cells, counter-screen for STAT3 activator project; shares compounds with STAT3 act-1; NF-kappaB reporter activation; activation (% of control), % at 5.7 µM; 1,200 tested, 11% active; AID 1309, 2008; in the data active means activation above about 120%;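 further: reporter induced by TNF-alpha stimulation; 100% = median of stimulated DMSO wells and 0% = no signal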
# STAT1 act = STAT1 reporter activators, IFN-gamma induced, counter-screen for STAT3 activator project, cell-based, NIH 3T3, luciferase luminescence | 1,200 tested, 13% active | activation (% of control), % at 5.7 µM | AID 1318, 2008 | shares compounds with STAT3 act-1 | NIH 3T3 STAT1-luciferase reporter;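 active means activation above the solvent-only control well mean plus 3 SD, set per screening run, cut at about 120% in these data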;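 further: 100% = IFN-gamma with DMSO median signal so 100% means no change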
# The depositor's hits bear a star; · = no result given. This is a sample that favours compounds with a hit; in the whole collection about 2% have one here.
SMILES,HSP90 inh,STAT3 blocker,STAT3 act-1,STAT1 blocker,STAT3 act-2,NFkB act STAT3ct,STAT1 act
O=C1NC2=C(CCc3ccccc32)C(c2ccccc2)N1 (configuration not stated),3.1,-49.8,147.7*,0.9,101.1,100.2,97.9
Cc1cccc(-c2cccc(NC(=O)C3CCCN(Cc4cccnc4)C3)c2)c1 (configuration not stated),-5.3,·,·,·,·,·,·
Cc1ccc(C(=O)N2CCN3C(=O)c4ccccc4C23c2ccccc2)cc1 (configuration not stated),-1.0,-60.5,158.5*,4.9,110.8,102.2,100.9
O=C(COC(=O)/C=C/c1ccccc1[N+](=O)[O-])NC1CCS(=O)(=O)C1 (configuration not stated),-1.2,-38.3,139.6*,24.7,186.6*,116.9,126.1*
O=C(CNC(=O)c1ccccc1F)OCc1nc2ccccc2s1,5.0,-31.0,129.5,-21.1,·,·,·
O=C(O)c1cnc(-c2ccccc2)nc1Sc1ccc(Cl)cc1,1.3,8.2,99.5,-6.8,·,·,·
O=S(=O)(c1cccc2nsnc12)N1CCNCC1,0.9,·,·,·,·,·,·
CN(CC1CCCN(CCc2cccc(C(F)(F)F)c2)C1)C(=O)c1cc2ccccc2o1 (configuration not stated),5.6,·,·,·,·,·,·
CSc1nc(O)c(/C=C2\C=Nc3ccccc32)[nH]1,-1.9,-45.3,138.4*,-23.4,146.1*,112.4,123.1*
CCOc1ccc(C(=O)N/N=C/c2ccc(SC)cc2)cc1,4.2,-1.8,99.4,-9.1,·,·,·
Nc1nc(NCc2ccco2)nn1-c1ccccc1,-5.1,-52.8,147.2*,-13.4,98.7,104.8,106.0
N#C/C(=C(/O)COC(=O)CCc1ccc(S(=O)(=O)N2CCOCC2)cc1)c1nc2ccccc2[nH]1,4.0,-55.2,149.3*,15.6,143.6*,102.0,86.2
O=C(COC(=O)/C=C/c1ccccc1[N+](=O)[O-])NC1CC1,-1.3,-43.6,149.4*,13.3,142.1*,99.9,82.6
c1ccc(OCCn2cnc3ccccc32)cc1,1.6,11.8,92.5,-6.6,·,·,·
O=C1C(C=NCc2ccco2)=C(O)c2ccccc21,-0.9,-40.8,141.4*,-19.5,186.8*,134.9*,164.4*
Cc1[nH]nc2c1C(c1ccc(-c3ccc(Cl)cc3)o1)C(C#N)=C(N)O2 (configuration not stated),5.8,7.9,100.5,-14.5,·,·,·
O=Cc1ccc2cccnc2n1,4.0,-49.3,148.0*,-7.0,145.9*,105.6,103.2
COc1ccc(NC2CCCN(C(=O)CCN3Cc4ccccc4C3=O)C2)cc1 (configuration not stated),-6.2,·,·,·,·,·,·
CN(C)c1ccc(P(=O)(Nc2cccc(C(F)(F)F)c2)N2CCOCC2)c(NC(=O)c2cccs2)c1 (configuration not stated),1.6,-51.4,140.1*,-3.4,130.9,96.0,98.6
Cc1c(C(=O)Nc2ccc(C(F)(F)F)cc2)sc2ncn(CC(=O)N3CCN(c4ccccn4)CC3)c(=O)c12,-3.4,·,·,·,·,·,·
COCCNC(=O)C(=O)NNC(=O)c1ccccc1OC,3.4,-46.3,141.7*,-0.6,136.9*,108.8,103.2
COc1ccc(NC(=O)CSc2nc3n[nH]c(C)c3c(=N)n2-c2ccc(Cl)c(C)c2)cc1OC,0.2,·,·,·,·,·,·
O=C(NCc1ccc(Cl)cc1)C1CC(O)CN1S(=O)(=O)c1ccc(Cl)cc1 (configuration not stated),-2.9,·,·,·,·,·,·
CCC(C)N(C(=O)COC(=O)CNC(=O)c1sc2ccccc2c1Cl)C1CCS(=O)(=O)C1 (configuration not stated),0.8,·,·,·,·,·,·
CCOc1ccc(CN(C)C(=O)CNC(=O)c2ccc(Br)o2)cc1OC,4.0,·,·,·,·,·,·
SMILES,HSP90 inh,STAT3 blocker,STAT3 act-1,STAT1 blocker,STAT3 act-2,NFkB act STAT3ct,STAT1 act
COc1ccc(C)c2sc(=NC(=O)c3ccccc3)n(C)c12,-3.6,-32.8,135.8*,-21.9,138.9*,148.1*,181.8*
Cc1ccc(OC(=O)c2oc3ccc(F)cc3c2C)c(C)c1,-1.1,-67.2,158.9*,6.1,136.9*,109.8,93.8
CCC(Cc1ccccc1)NC(=O)C1CCN(S(=O)(=O)c2ccc3c(c2)CC(C)N3C(C)=O)CC1 (configuration not stated),2.0,·,·,·,·,·,·
C=CCn1c(=O)c2ccccc2n2c(SCc3nc4ccccc4s3)nnc12,3.1,-46.6,144.2*,-11.8,141.8*,122.5*,135.5*
O=C(c1ccco1)[C@@H]1[C@@H]2C(=O)N(c3ccc(Br)cc3)C(=O)[C@@H]2C2c3ccccc3C=CN21 (some centres not stated),8.6,-47.9,141.5*,-2.9,124.8,106.5,105.8
Cc1ccc(C(=O)Nc2ccc(C(=O)N/N=C/c3c[nH]c4ccccc34)cc2)cc1,-3.6,-50.5,147.7*,5.6,122.1,96.8,97.8
COc1ccccc1-c1nnc(SCC(=O)NC2CCCCC2)o1,2.0,-70.0,163.0*,-0.4,146.4*,97.1,97.2
CCCCCCC(C)OC(=O)c1ccccc1C(=O)O (configuration not stated),-2.4,·,·,·,·,·,·
CCOC(=O)c1c(C)[nH]c(C(=O)OCC(=O)Nc2cc(C)c(Cl)cc2OC)c1C,2.9,-53.7,142.4*,-0.3,126.8,102.4,104.5
O=C1c2ccccc2CC1Sc1nnc(-c2ccccn2)o1 (configuration not stated),-1.4,-51.5,148.8*,-6.7,130.1,103.8,101.0
COc1ccc(N=c2oc3ccc(OC)cc3cc2-c2nc3ccccc3[nH]2)cc1,1.1,-46.4,142.7*,-29.5,125.2,116.4,119.4
O=C(CSc1nnc(Cn2nnc3ccccc32)o1)Nc1cccc(Cl)c1,3.3,12.5,92.3,-5.6,·,·,·
Cc1nnsc1S(=O)c1ccccc1Cl (configuration not stated),-3.8,·,·,·,·,·,·
Oc1c(Cl)cc(Cl)cc1CNn1cnnc1,0.0,8.9,94.3,3.9,·,·,·
Oc1oc(-c2ccccc2)nc1C=Nc1cccc2ccccc12,-0.3,-45.9,144.2*,-0.9,128.9,106.1,97.2
C#CCNC(=O)C1=C[C@H](c2ccc(Br)cc2)C[C@H](OCc2ccc(CO)cc2)O1,11.7,·,·,1.0,·,·,·
O=C(Nc1nccs1)c1ccc2ccccc2c1,3.7,·,·,·,·,·,·
N#Cc1c(Cl)c(Cl)c2nnc(-c3ccc(Br)cc3)n2c1Cl,5.2,-53.9,154.2*,8.5,151.9*,105.9,94.5
